According to publication PMC7089137 (Pharmaceutical Chemistry Journal, 2019):
Values after ≈ are worked out from the molar mass of the structure shown.

Assays:
Vaccina virus = test: microbe, parasite or virus in culture; type: cell-based, vaccinia virus Lederle strain; conditions: Orthopoxvirus vaccinia, HEL, read-out: EC50 Vaccina virus
[1] = tested on: L1210, CEM and HeLa cells; test: Cytostatic activity over the three tumor cell lines; type: cell-based
Procedure, shortened: (§1)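 Each well is seeded with (5–7.5) × 10^4 tumor cells and exposed to test compound at 100, 20, 4, 0.8, 0.16 and 0.032 μg/mL (5-fold dilutions). Cells grow at 37°C in humidified CO2: 48 h for murine L1210, 72 h for human CEM and HeLa. They are then counted with a Coulter counter. IC50 is the concentration halving proliferation, reported as mean ± SD of at least two to three independent experiments. Cisplatin is the reference.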

Reo virus-1 = test: Inhibition of virus-induced cytopathicity, reovirus-1 in Vero; type: cell-based; conditions: Vero cell cultures
[2] = tested on: human cervix carcinoma HeLa cells; test: Cytostatic assay, inhibition of HeLa cell proliferation; type: cell-based; conditions: 72 h, read-out: IC50 HeLa
Procedure, shortened: as §1

Sindbis virus = test: Inhibition of virus-induced cytopathicity, Sindbis virus in Vero; type: cell-based; conditions: Vero cell cultures
Para influenza-3 virus = test: Inhibition of virus-induced cytopathicity, parainfluenza-3 virus in Vero; type: cell-based
Punta Toro virus = test: Inhibition of virus-induced cytopathicity, Punta Toro virus in Vero; type: cell-based; conditions: Vero cell cultures

Structure (SMILES): N#Cc1ccc(NC(=S)NN)cc1 [I, N-(4-cyanophenyl)hydrazinecarbothioamide]
- EC50 (Vaccina virus): 45 to 50 µg/mL (≈ 234 to 260 µM)

Structure (SMILES): CSc1ccc(NC(=S)NN)cc1 [II, N-(4-methylsulfanylphenyl)hydrazinecarbothioamide]
- EC50 (Vaccina virus): 45 to 50 µg/mL (≈ 211 to 234 µM)

Structure (SMILES): N#Cc1ccc(NC(=S)NN=Cc2ccccc2)cc1 [Ia, 2-Benzylidene-N-(4-cyanophenyl)hydrazinecarbothioamide]
- cytostatic activity (in words) ([1]; tumor cell lines L1210, CEM, HeLa): did not show cytostatic activity

Structure (SMILES): N#Cc1ccc(NC(=S)NN=Cc2ccc(N(CCCl)CCCl)cc2)cc1 [Ig, 2-{4-[Bis(2-chloroethyl)amino]benzylidene}-N-(4-cyanophenyl)hydrazinecarbo thioamide]
- inhibitory activity against reovirus-1 (in words) (Reo virus-1): no inhibitory activity
- IC50 [2]: 0.3 µg/mL (≈ 0.714 µM)
- IC50 ([1]; read-out: IC50 cytostatic activity): 0.3 to 2.5 µg/mL (≈ 0.714 to 5.95 µM)
- inhibitory activity against Sindbis virus (in words) (Sindbis virus): no inhibitory activity
- inhibitory activity against parainfluenza virus-3 (in words) (Para influenza-3 virus): no inhibitory activity
- inhibitory activity against Punta Toro virus (in words) (Punta Toro virus): no inhibitory activity
